The list is not random: actives were taken first. Their share in the collection is about 3.1%.
UHRF1 binding: UHRF1 methylated DNA binding inhibitors, primary screen, counter-screen for MBD2 inhibitor project, biochemical, TR-FRET, human UHRF1, single concentration. E3 ubiquitin-protein ligase UHRF1 (Homo sapiens), Q96T88. UHRF1 binding to methylated oligo. inhibition, % at 4.4 µM. hit rate 0.75% among 370,000. AID 687016, 2013;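 further: UHRF1 SRA domain binding a hemimethylated CpG hairpin DNA probe; 0% = median of test compound wells and 100% = reference inhibitor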
Target sequence (Q96T88 whole entry, looked up, the tested form may be a part): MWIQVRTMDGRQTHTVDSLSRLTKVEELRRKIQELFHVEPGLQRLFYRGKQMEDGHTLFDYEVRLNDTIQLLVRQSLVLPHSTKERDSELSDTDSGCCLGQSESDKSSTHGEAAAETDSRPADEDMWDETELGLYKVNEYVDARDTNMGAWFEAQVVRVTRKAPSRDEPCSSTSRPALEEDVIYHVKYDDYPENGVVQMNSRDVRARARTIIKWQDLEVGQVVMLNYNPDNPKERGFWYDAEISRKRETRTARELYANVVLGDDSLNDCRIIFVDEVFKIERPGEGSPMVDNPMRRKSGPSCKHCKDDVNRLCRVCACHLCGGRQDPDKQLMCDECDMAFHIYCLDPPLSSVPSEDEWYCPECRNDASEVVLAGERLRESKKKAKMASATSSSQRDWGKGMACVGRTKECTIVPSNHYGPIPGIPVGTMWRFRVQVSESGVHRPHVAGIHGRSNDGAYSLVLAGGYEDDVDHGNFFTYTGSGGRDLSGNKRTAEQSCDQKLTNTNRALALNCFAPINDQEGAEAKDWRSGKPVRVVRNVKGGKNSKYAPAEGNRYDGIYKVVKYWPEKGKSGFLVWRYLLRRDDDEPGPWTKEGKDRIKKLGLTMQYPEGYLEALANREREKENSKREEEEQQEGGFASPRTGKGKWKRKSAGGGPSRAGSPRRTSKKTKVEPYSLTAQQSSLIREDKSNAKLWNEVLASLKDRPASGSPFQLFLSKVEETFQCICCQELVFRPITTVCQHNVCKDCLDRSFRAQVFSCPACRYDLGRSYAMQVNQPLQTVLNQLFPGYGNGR
MBD2 DNA inh: inhibitors of MBD2 binding to methylated DNA, primary screen, biochemical, TR-FRET, DNA-binding domain, human | inhibition, % at 4.4 µM | MBD2 binding to methylated oligonucleotide | AID 686964, 2013 | hit rate 0.31% among 370,000; in the data active means inhibition above about 13%
ABHD5-PLIN5 inh: ABHD5-PLIN5 interaction inhibitors, primary screen, cell lysate, split luciferase complementation, luminescence | Perilipin-5 (Homo sapiens) + 1-acylglycerol-3-phosphate O-acyltransferase ABHD5 (Homo … | Split G. princeps luciferase complementation, 4 h | inhibition, % at 4 µM | hit rate 0.78% among 360,000 | AID 602281, 2012;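 active means inhibition above the mean inhibition across every tested compound plus 3 SD, cut at about 22% in these data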;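 further: 0% = DMSO only wells and the 100% control is not disclosed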
RBBP9 inhibitor: human RBBP9 inhibitors, primary screen, biochemical, fluorescence polarization, FP-Rh probe, HTS; recombinant RBBP9; hit rate 0.2% among 220,000; Serine hydrolase RBBP9 (Homo sapiens), O75884; inhibition, % at 7.94 µM; AID 1515, 2009;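 active means inhibition above the campaign mean of all tested compounds plus 3 SD, cut at about 14% in these data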;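 further: plate controls were DMSO wells with RBBP9 for no effect and wells lacking RBBP9 protein for full effect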
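System: RBBP9 protein / Buffer or medium: Tris/NaCl buffer pH 8.0 with 0.1% Pluronic / Probe or stimulus: Serine-hydrolase probe FP-Rh, 375 nM pre-mixing / Dosing: 7.94 µM single dose, 0.794% DMSO / Times: enzyme-compound preincubation 30 min, then probe labeling 45 min, 25 °C / Technique: fluorescence polarization (mP), excitation 525 nm, emission 598 nm / Replication: singlicate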
LEDGF integ inh: blockers of LEDGF/p75-dependent integrase strand transfer – biochemical, TR-FRET, high throughput, primary screen; HIV-1 integrase (with human LEDGF/p75); TR-FRET IN-LEDGF/p75 DNA integration, Eu/Cy5; inhibition, % at 3.7 µM; hit rate 0.64% among 370,000; AID 743269, 2014;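 active means inhibition above the screen-wide mean plus 3 SD, cut at about 13% in these data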;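 further: signal is the Cy5 over europium emission ratio at 671 and 618 nm; 0% = plate median of compound wells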
PRMT1 inh: PRMT1 methyltransferase inhibitors, primary screen, biochemical, fluorescence polarization; Protein arginine N-methyltransferase 1 (Homo sapiens), Q99873; recombinant PRMT1, activity-based probe fluorescence polarization; inhibition, % at 2.79 µM; hit rate 1.3% among 370,000;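 active means inhibition above about 21% made by adding two undisclosed values, limit read from the data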
UHRF1 ctr MBD2: UHRF1 methylated DNA binding inhibitors, counter-screen for MBD2 inhibitor project, biochemical, TR-FRET, human UHRF1; shares compounds with MBD2 DNA inh; UHRF1 binding to methylated oligonucleotide; inhibition, % at 4.4 µM; hit rate 25% among 1,000; AID 720530, 2013;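 further: UHRF1 SRA domain binding a labeled hemimethylated CpG hairpin DNA; 0% = vehicle only and 100% = reference inhibitor with vehicle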
MBD2 confirm: inhibitors of MBD2 binding to methylated DNA, confirmation, biochemical, TR-FRET, DNA-binding domain, human | shares compounds with MBD2 DNA inh | TR-FRET MBD2-DBD binding to methylated oligonucleotide | inhibition, % at 4.4 µM | hit rate 26% among 1,000 | AID 720531, 2013; in the data active means inhibition above about 14%
The depositor's hits bear a star; . = not tested or not shown. Unless noted, no stated cut-off is given here; in the data, active means inhibition above about 21%; inactive means the rest.

SMILES	UHRF1 binding	MBD2 DNA inh	ABHD5-PLIN5 inh	RBBP9 inhibitor	LEDGF integ inh	PRMT1 inh	UHRF1 ctr MBD2	MBD2 confirm
O=C(Nc1ccc(N2CCN(Cc3ccccc3Cl)CC2)cc1)c1cccnc1	0	15*	2	-3	-3	-4	6	4
CC1(C)Cc2c(C#N)c(N)n(-c3ccccc3)c(=S)c2CO1	-2	3	-6	3	-4	6	.	.
O=C(/C=C/c1ccc2ccccc2c1)c1ccoc1	-7	20*	25*	-7	2	0	7	2
CCN(CC)S(=O)(=O)c1ccc(N2CCOCC2)c(NC(=O)c2nn(C)c(=O)c3ccccc23)c1	0	14*	-10	.	-7	4	7	5
O=C1c2ccccc2/C(=C\c2ccc(O[C@@H]3CCCCO3)cc2)N1c1ccccc1	0	-2	.	.	-1	-1	.	.
Cc1ccc(Cn2nnc3c2-c2ccccc2S(=O)(=O)N(C2CC2)C3)cc1	0	-5	.	.	3	1	.	.
Cc1oc2cc([N+](=O)[O-])c(O)c([N+](=O)[O-])c2c1C(=O)c1ccc(Cl)cc1	-6	-10	2	4	10	6	.	.
COc1ccc(C=CC(=O)c2ccc([N+](=O)[O-])cc2)cc1	-2	4	16	.	-4	0	.	.
CCCC(=O)Nc1ccc(NC(=O)CCc2ccccc2)cn1	4	69*	-4	2	-3	1	7	5
COc1ccc(N(C)S(=O)(=O)c2cccc(C(=O)Nc3nc(C)c(C(C)=O)s3)c2)cc1	17	15*	-1	.	1	16	6	4
CC(C)C(=O)N1CCC(Oc2cccnc2)CC1	1	2	.	.	0	1	.	.
O=c1[nH]c(SCCOc2ccccc2F)nc2ccccc12	23*	14*	-3	3	2	6	6	2
O=C(c1ccc(N2CCOCC2)cc1[N+](=O)[O-])N1CCOCC1	4	14*	4	-7	-6	3	3	-2
O=C(CSc1nc2[nH]c(=O)cc(O)c2s1)Nc1nncs1	2	23*	6	.	-3	-3	8	3
Nn1c(SCC(=O)Nc2cccc3ccccc23)nnc1-c1cc(-c2ccccc2)n[nH]1	1	3	.	.	-3	4	.	.
COc1ccc(Cl)cc1-c1n[nH]c(=S)n1C1CCCCC1	3	-3	-4	-8	-2	13	.	.
CCNC(=O)N(C)[C@H]1C[C@H]2c3[nH]c4c(-c5cccc(C)c5)cccc4c3CCN2C[C@H]1[C@H](C)O	6	2	.	.	-1	2	.	.
O=S(=O)(c1ccccc1)c1nc(-c2ccccc2)oc1NCc1cccnc1	-1	6	11	-6	-2	-4	.	.
COc1ccc(S(=O)(=O)N(C)C[C@@H]2Oc3cc(C#CC4CCCCC4)ccc3S(=O)(=O)N([C@@H](C)CO)C[C@@H]2C)cc1	27*	17*	14	.	-6	10	12	8
S=C(NCC1CCCO1)N1CCN(c2ccccc2)CC1 (stereo not drawn)	-2	4	-2	1	-2	-2	.	.
COc1ccc2nc3cc(Cl)ccc3c(Nc3cc(CN4CCCC4)c(O)c(CN4CCCC4)c3)c2n1	72*	55*	5	.	2	2	86*	88*
O=C(NCCc1ccccn1)c1ccc2c(c1)ncn2C1CCCCC1	0	-2	.	.	0	1	.	.
CCC(C)N(C(=O)Cn1nc(Cc2ccncc2)c2ccccc2c1=O)C(C)CC (stereo not drawn)	1	4	.	.	-4	-2	.	.
COc1cccc(C(=O)Nc2ccc(Oc3cccc(C(F)(F)F)c3)nc2)c1	0	14*	-8	-16	4	-2	5	0
Cc1cccc(C(=O)NC(=O)Nc2c(C)cc(C)nc2C)c1	24*	14*	2	-1	0	0	4	4
SMILES	UHRF1 binding	MBD2 DNA inh	ABHD5-PLIN5 inh	RBBP9 inhibitor	LEDGF integ inh	PRMT1 inh	UHRF1 ctr MBD2	MBD2 confirm
O=C(NC(=S)Nc1cccc([N+](=O)[O-])c1)c1ccco1	2	-6	-7	-2	0	-3	.	.
COc1ccc(CNC(=O)c2ccc(-n3ccnc3)c3ccoc23)cc1OC	23*	14*	4	.	1	1	12	13
CCCCc1c(-c2ccccc2OC)ncn1Cc1ccccc1C	-5	2	.	.	3	5	.	.
COc1ccc(/C=C/C(=O)NC(=S)NNC(=O)c2c(-c3ccccc3)noc2C)cc1	0	1	-2	-12	-2	0	.	.
Cc1ccccc1NC(=O)c1ccc(CN2CCc3ccccc3C2)cc1	0	34*	-12	-5	1	-4	5	3
COc1ccccc1S(=O)(=O)N(C)C[C@H]1Oc2cc(C#CCC3CCCC3)ccc2S(=O)(=O)N([C@H](C)CO)C[C@H]1C	22*	14*	13	.	5	5	10	9
Nc1c2ccccc2nc2ccccc12	15	26*	1	-7	3	-1	31*	37*
Cc1ccc(CNC(=O)COc2ccc(C)nc2[N+](=O)[O-])cc1	-4	-3	-2	-5	0	-2	.	.
CCCCCN1CCCCC(NC(=O)CSc2ccccc2)C1=O (stereo not drawn)	0	0	.	.	-1	1	.	.
Cc1ccc(NC(=O)CSc2nc3[nH]c(=O)cc(O)c3s2)c(Br)c1	-1	64*	-10	.	7	14	6	2
CCCOc1ccc(C(=O)N2CCC(Oc3cccnc3)CC2)cc1	1	-2	.	.	4	-3	.	.
CC(=O)c1cccc(-n2c(CCC(=O)O)ccc2-c2ccccc2)c1	-3	-6	-1	.	-3	16	.	.
C=CCN1[C@@H](C)COc2cccc(N3CCSCC3)c2S1(=O)=O	2	-1	.	.	2	0	.	.
